Screens (PubChem)
The list is not random: actives were taken first. Their share in the collection is about 3.4%.
MC4R antag cAMP – blocks human MC4R cAMP signaling; MC4R-expressing cells, MTII-stimulated cAMP, LANCE TR-FRET; 360,000 tested, 0.48% active; AID 540295; inhibition, % at 6.5 µM;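 active means inhibition above its plate's cutoff, the mean of tested wells on that plate plus 3 SD, cut at about 29% in these data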;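 further: 0% = Melanotan II alone and 100% = Melanotan II plus saturating MCL0020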
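System – human MC4R-expressing U2OS cells · Also added – Melanotan II · Dosing – one concentration, 6.5 µM nominal · Timing – 30-min compound, 1-h challenge, 1-h detection, room temperature · Measured by – Eu-cAMP/anti-cAMP TR-FRET, emission 671 nm · Replicates – singlicate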
MC4R barr agon – activates human MC4R beta-arrestin recruitment | 360,000 tested, 0.98% active | U2OS MC4R beta-arrestin complementation, luminescence; percent of melanotan II response, DMSO zero | activation, % at 8.9 µM | P32245;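 active means activation above a per-plate cutoff, the mean activation of sample wells on that plate plus 3 SD, cut at about 8% in these data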
TMEM16A act – mouse TMEM16A channel activation, primary screen. HEK293 TMEM16A/YFP-H148Q/I152L, iodide quench fluorescence; stronger effect = lower value. B-score at 10 µM. 340,000 tested, 0.3% active;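 active means fluorescence-ratio B-score plate-corrected deviation score at least 3 library SD below zero, with starting fluorescence score within 5 deviations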;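 further: channel opened by trigger with iodide after compound preincubation; score built on the fluorescence ratio of max minus min over baseline; more negative score means more quench and so TMEM16A activation or potentiation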
Target sequence (Q8BHY3 whole entry, looked up): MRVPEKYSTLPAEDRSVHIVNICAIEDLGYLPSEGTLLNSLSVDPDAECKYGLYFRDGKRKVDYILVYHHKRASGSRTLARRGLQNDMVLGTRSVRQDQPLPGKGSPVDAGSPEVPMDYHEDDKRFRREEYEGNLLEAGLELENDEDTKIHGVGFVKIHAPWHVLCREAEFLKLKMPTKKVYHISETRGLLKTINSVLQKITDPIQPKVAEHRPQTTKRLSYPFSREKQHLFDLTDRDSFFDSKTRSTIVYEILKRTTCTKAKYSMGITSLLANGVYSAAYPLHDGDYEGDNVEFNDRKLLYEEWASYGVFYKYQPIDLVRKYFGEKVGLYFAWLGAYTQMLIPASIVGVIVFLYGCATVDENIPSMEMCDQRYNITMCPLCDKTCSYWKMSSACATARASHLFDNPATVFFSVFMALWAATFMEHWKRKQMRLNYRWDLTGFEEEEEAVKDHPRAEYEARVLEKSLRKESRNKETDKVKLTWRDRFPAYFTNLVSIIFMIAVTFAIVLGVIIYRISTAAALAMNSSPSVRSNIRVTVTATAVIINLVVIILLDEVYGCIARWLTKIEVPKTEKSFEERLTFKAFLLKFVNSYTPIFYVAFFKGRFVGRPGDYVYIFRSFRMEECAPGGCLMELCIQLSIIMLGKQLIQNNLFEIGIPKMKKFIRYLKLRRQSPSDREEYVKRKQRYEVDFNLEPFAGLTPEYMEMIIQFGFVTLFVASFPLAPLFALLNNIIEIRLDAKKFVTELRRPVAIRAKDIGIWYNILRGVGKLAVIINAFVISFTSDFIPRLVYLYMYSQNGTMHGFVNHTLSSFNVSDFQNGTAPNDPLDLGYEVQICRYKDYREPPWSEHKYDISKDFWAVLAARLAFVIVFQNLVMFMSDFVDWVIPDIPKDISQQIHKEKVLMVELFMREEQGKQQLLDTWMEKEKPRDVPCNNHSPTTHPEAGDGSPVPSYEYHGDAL
TMEM16A inh – mouse TMEM16A channel inhibition, primary screen | Q8BHY3 | HEK293 TMEM16A/YFP iodide influx fluorescence, ionomycin | normalized B-score (activity score, 25-100; higher = stronger inhibition) at 10 µM | 310,000 tested, 1.2% active;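 active means ratio plate-corrected score three or more library SD toward inhibition, starting fluorescence score within five deviations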;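 further: score derived from kinetic fluorescence span divided by baseline fluorescence per well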
MIN6 prolif – MIN6 beta-cell proliferation induction; 330,000 tested, 0.29% active; AID 2380; proliferation, % at 10 µM; MIN6 cells proliferation, ATPlite luminescence, 48 h; cells starved in 0.2% serum; 100% = growth in 10% serum;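 active means compounds whose signal lies at least 3.5 SD above the mean of all wells on their plate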;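 further: 0% = DMSO-treated cells in low-serum medium and 100% = 10% serum control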
m5-HT2A agonist – mouse HTR2A agonism via beta-arrestin recruitment | P35363 | CHO-K1 mHTR2A beta-arrestin complementation, luminescence; percent of 30 µM serotonin response | activation, % at 7.6 µM | 360,000 tested, 0.66% active | AID 624169;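 active means activation above a run cutoff, the mean activation of all tested compounds plus 3 SD, cut at about 14% in these data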;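 further: 0% = plate median of compound wells and 100% = 30 µM serotonin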
The depositor's hits bear a star; i = inactive; x = no result shown.

SMILES	MC4R antag cAMP	MC4R barr agon	TMEM16A act	TMEM16A inh	MIN6 prolif	m5-HT2A agonist
COCCCNC(=O)C[C@H]1C[C@H](C(=O)N(C(C)C)C(C)C)[C@@]2(C)c3[nH]c4cc(CCC(=O)N(C)C)ccc4c3CCN2C1=O	8	-3	x	x	x	-3
O=C1N[C@@H](Cc2ccccc2)C(=O)N2[C@@H]1C[C@]1(Br)c3ccccc3N(S(=O)(=O)c3ccccc3)[C@H]21	x	x	x	i	-2	x
O=C1[C@H](Cc2ccccc2)NCC=CC[C@H](c2ccc(Cl)cc2)N1Cc1ccccc1	12	8.6*	i	x	x	-1
CC(=O)Nc1ccc(C=C(C#N)c2ccc(C)cc2)cc1	3	2	x	x	x	4
O=C1NC[C@@H](c2ccccc2)OC(=O)[C@@H](Cc2ccc(F)cc2)CC/C=C/C[C@H]1CC(=O)N(CCO)Cc1ccccc1	7	-2	i	x	-6	8
C=C(C)C(O)CC/C(C)=C/Cc1c(O)ccc(C(=O)/C=C/c2ccc(O)cc2)c1O (stereo unspecified)	11	9.6*	i	x	-6	-2
CCOc1cc(CNCCc2ccc(S(N)(=O)=O)cc2)ccc1OCc1ccccc1	13	-1	i	i	x	-4
CC1CCN(c2ccc3c(c2)S(=O)(=O)c2cccc(C(=O)NC4CC4)c2C3=O)CC1	-3	0	i	x	-3	2
CCC(=O)Nc1nnc(SCC(=O)N2c3ccccc3CC2C)s1 (stereo unspecified)	4	0	i	i	-1	0
CC(C)(C)NC(=O)N1CCC(CO)(Cc2ccccc2Cl)CC1	-4	0	-6.9*	i	-3	3
COc1cc(/C=C2/CCc3ccccc3C2=O)cc(OC)c1OC	-1	-1	i	i	-3	-1
Cc1c(-c2c(C#N)c(N)nc3c2CCCCCC3)cnn1C	-2	-4	i	i	-2	-1
Cc1ccc(NC(=O)c2ccccc2CCc2ccccc2)c(C)c1	8	4	i	i	0	-2
Cc1cccc(N(Cc2ccccc2)C(=O)CCl)c1	25	22*	i	x	x	-1
CN(C)CCCN(C(=O)COc1ccccc1)c1nc2cc3c(cc2s1)OCO3	0	-1	i	i	-6	-4
O=C(CSc1ccccc1)Nc1ccc(-c2nc3ccccc3[nH]2)cc1	13	11*	i	i	-2	-3
COc1ccc(-n2nc(C)c3c(=O)c4c([nH]c32)CCCC4)cc1	0	-1	i	i	-4	-1
Cc1noc(C)c1S(=O)(=O)N(C)C[C@H]1Oc2ccc(NS(=O)(=O)c3ccccc3)cc2C(=O)N([C@H](C)CO)C[C@@H]1C	5	1	i	x	1	-2
O=C(Nc1ccc(Br)c(C(F)(F)F)c1)c1ccc(C(F)(F)F)cc1	17	8.5*	-13*	i	-3	0
N#CC(c1cccc(Cl)c1)c1ccc2c(C(F)(F)F)cc(C(F)(F)F)nc2n1 (stereo unspecified)	-1	-2	-4.8*	100*	-4	-2
CN(N=Nc1cccc([N+](=O)[O-])c1)c1ccccc1	-12	-1	i	i	-3	2
CCOC(=O)C1CCN(S(=O)(=O)c2cccc(-c3cn4cc(Cl)ccc4n3)c2)CC1	9	0	-21*	i	-6	5
CCOc1ccc(C(=O)Nc2ccc(Cl)cn2)cc1Cl	-1	8.3*	i	i	-3	0
Cc1ccc(NC(=O)CSc2nc3c(c(=O)[nH]2)CCC3)c(C)c1	-3	-1	i	i	0	5
COC(=O)C[C@@H]1C[C@@H]2c3cc(NS(=O)(=O)c4ccc(F)cc4)ccc3O[C@@H]2[C@@H](CO)O1	1	0	x	x	x	4
SMILES	MC4R antag cAMP	MC4R barr agon	TMEM16A act	TMEM16A inh	MIN6 prolif	m5-HT2A agonist
CCc1ccc(C2CC(c3ccccc3)Nc3nc(N)nn32)cc1 (stereo unspecified)	-4	5	i	i	7	0
CCOC(=O)N1CCN(c2cc(NCCC(=O)O)c3c4c(onc24)-c2ccccc2C3=O)CC1	-20	-5	-12*	i	-2	-2
Cc1ccc2nc(-c3ccc(NC(=O)CSc4ccccc4)cc3)[nH]c2c1	10	9.0*	i	i	-3	-1
CCOc1cc(/C=C(\C#N)C(=O)Nc2cccc(C(=O)O)c2)ccc1OCc1ccccc1Cl	9	-1	i	100*	-4	-5
O=C1NC(=O)C2(CCCCCCC2)N1	5	-2	i	x	x	-1
CCn1c(CCCOc2ccc(Cl)cc2Cl)nnc1SCC(=O)Nc1cccc(F)c1	6	9.8*	i	i	-3	-4
O=C(COC(=O)/C=C/c1ccccc1Cl)NC(=O)Cc1ccccc1	-4	-1	i	i	-3	3
CC1=NOC(=O)/C1=C\c1ccc(-c2ccc(Cl)cc2Cl)o1	0	-1	-6.6*	x	-4	-1
O=C(CSCc1ccc(Br)cc1)N=Nc1c(O)[nH]c2ccccc12	0	1	i	i	8.7*	-6
COc1ccc(CNC(=O)COC(=O)Cc2ccc(Br)cc2)cc1	11	0	i	x	1	2
CCCn1nc(NC(=O)C2CCCO2)c2cc3cccc(C)c3nc21 (stereo unspecified)	8	4	i	i	3	4
O=C(OCCOc1ccc(Br)cc1)c1ccc(Cl)nc1	26	9.2*	i	i	1	2
Fc1ccc(-c2nc3c(-c4ccc(Cl)cc4)cnn3cc2CCN2CCOCC2)cc1	6	8.8*	i	i	1	0
Cc1cccc(C(=O)N2CCCC(CCC(=O)N3CCN(c4ccccn4)CC3)C2)c1C (stereo unspecified)	1	1	i	i	0	3
COc1ccc(OCCCCc2c(C)n[nH]c2C)cc1	4	1	i	25*	-3	1
CCOC(=O)c1cnc(-n2nc(C)cc2C)nc1NCc1ccccc1	0	-1	i	100*	-6	-3
COC(=O)[C@]1(Sc2ccc(C)cc2)CC(=O)N[C@@H]1c1ccccc1	x	x	x	x	x	-3
CSCCC(NC(=O)c1ccccc1)C(=O)NCCCn1nc(C)cc1C (stereo unspecified)	4	-1	i	x	-2	3
CC1Sc2ccc(S(=O)(=O)N3CCC(C(=O)Nc4cccc(Cl)c4)CC3)cc2NC1=O (stereo unspecified)	4	-2	i	25*	-7	-9
O=C(N/N=C/c1ccco1)c1cc(Br)ccc1OCc1ccccc1	3	9.4*	i	i	-1	-4
